Screening data from PubChem.
This is a sample that favours compounds with a hit; in the whole collection about 2.4% have one here.
NadD block: inhibitors of Staphylococcus aureus NadD | purified NadD enzyme, colorimetric absorbance read-out | inhibition, % at 20 µM | 0.78% of 360,000 active | AID 602399; in the data active = inhibition above about 26%
DNMT1 block: DNMT1 (human) enzyme inhibition. DNMT1 molecular beacon, Hinp1I cleavage, fluorescence. inhibition (reported as % activation of signal), % at 10 µM. 0.83% of 360,000 active; in the data active = inhibition above about 50%
Target sequence (P26358 504-1616 limits assumed): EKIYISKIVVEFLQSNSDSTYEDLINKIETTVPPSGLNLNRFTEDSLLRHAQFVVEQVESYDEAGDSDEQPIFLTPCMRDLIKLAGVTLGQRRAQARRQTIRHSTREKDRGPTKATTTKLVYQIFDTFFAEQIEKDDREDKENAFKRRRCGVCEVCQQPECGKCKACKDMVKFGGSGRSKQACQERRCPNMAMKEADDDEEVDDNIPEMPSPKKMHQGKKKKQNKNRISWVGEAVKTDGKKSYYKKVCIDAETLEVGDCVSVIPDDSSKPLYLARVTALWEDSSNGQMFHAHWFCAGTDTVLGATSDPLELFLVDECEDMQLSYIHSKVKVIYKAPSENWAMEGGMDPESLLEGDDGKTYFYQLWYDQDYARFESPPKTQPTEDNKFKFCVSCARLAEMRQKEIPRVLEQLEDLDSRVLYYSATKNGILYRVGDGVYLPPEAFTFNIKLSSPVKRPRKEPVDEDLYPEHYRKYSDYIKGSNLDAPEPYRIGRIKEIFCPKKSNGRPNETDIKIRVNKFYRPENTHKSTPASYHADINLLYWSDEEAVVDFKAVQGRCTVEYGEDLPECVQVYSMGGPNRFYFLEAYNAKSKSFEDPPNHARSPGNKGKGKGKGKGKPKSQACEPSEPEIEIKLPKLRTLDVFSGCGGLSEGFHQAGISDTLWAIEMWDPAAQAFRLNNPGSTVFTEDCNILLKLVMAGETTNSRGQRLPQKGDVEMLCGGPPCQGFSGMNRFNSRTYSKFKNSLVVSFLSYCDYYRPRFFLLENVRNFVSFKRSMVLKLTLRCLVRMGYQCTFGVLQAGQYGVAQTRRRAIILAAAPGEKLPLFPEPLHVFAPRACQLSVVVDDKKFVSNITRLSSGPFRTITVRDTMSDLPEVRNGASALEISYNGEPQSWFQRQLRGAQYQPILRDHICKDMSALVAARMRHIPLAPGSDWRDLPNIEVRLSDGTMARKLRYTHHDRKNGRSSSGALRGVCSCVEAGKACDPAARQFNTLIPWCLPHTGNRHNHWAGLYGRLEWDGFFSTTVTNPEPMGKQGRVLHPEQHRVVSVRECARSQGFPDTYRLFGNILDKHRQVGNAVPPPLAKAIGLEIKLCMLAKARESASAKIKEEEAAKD
LMPTP block: LMPTP (human) inhibition. P24666. recombinant LMPTP-A, OMFP fluorogenic substrate, fluorescence intensity. inhibition, % at 20 µM. 0.22% of 360,000 active. AID 651560;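 active = compounds that cut the enzyme signal by at least half of the control window in the single-dose screen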;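 note: plate controls were DMSO wells with enzyme plus substrate for no effect and substrate without enzyme for full effect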
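material = LMPTP-A | quantity = 0.625 nM enzyme | reagent = OMFP substrate, 400 µM final | buffer or medium = Bis-Tris pH 6.0, DTT, detergent | detection = endpoint fluorescence intensity from OMFP dephosphorylation | dosing = single 20 µM dose | read-out basis = % inhibition relative to no-enzyme and uninhibited control wells | control set = no-enzyme and uninhibited controls | timing = 50 min at room temperature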
SUMO1-SIM PPI: alters human SUMO1 binding to SIM partners; SUMO1 binding to a labelled peptide, TR-FRET, 1 h; 0.33% of 360,000 active; inhibition, % at 20 µM; P63165; in the data active = inhibition above about 37%
Scp1 inh: blocks human Scp-1 phosphatase activity; Recombinant Scp1, phosphopeptide, malachite green phosphate absorbance; 0.88% of 340,000 active; inhibition, % at 20 µM; Q9GZU7;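 active = inhibition above about 50% at 20 µM, limit read from the data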;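 note: plate controls were DMSO wells with enzyme for no effect and wells lacking enzyme for full effect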
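Incubation: 45 min enzyme reaction at room temperature / System: truncated SCP-1 phosphatase (76-261aa) / Reagent: Phospho 17-mer peptide substrate / Buffer or medium: Acidic Tris acetate buffer with magnesium and detergent / Signal: absorbance at 630 nm / Doses: one concentration, 20 µM, with 1.0% DMSO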
STEP inh: STEP (human) phosphatase inhibition; recombinant STEP, OMFP fluorogenic substrate, fluorescence; inhibition, % at 20 µM; 0.25% of 360,000 active;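 active = inhibition at 20 µM, scaled per plate between control wells, above about 37%, limit read from the data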;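 note: 0% = DMSO with enzyme and substrate and 100% = substrate only without enzyme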
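Assay system: isolated STEP enzyme. Buffer or medium: pH 6.0 Bis-Tris with DTT and Tween 20. Also added: fluorogenic phosphatase substrate OMFP at 25 µM final. Dosing: 20 µM, 1% DMSO. Timing: 20 min reaction, room temperature, in the dark. Measured by: fluorescence intensity, excitation 480 nm, emission 540 nm. Evaluation: normalized % inhibition.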
NadD inh conf: NadD (S. aureus) inhibition, single concentration confirmation | shares compounds with NadD block | purified S. aureus NadD, colorimetric enzyme assay | inhibition, % at 20 µM | 13% of 2,000 active | AID 624309; in the data active = inhibition mostly above about 42%, no sharp cut-off; inactive = mostly below about 42%
Active calls of the source: *; x = no result shown.

SMILES | NadD block | DNMT1 block | LMPTP block | SUMO1-SIM PPI | Scp1 inh | STEP inh | NadD inh conf
O=C(NN1C(=O)C2C(C1=O)C1C=CC2C12CC2)c1ccc(Cl)cc1 (stereo unspecified) | 2 | -2 | -3 | 1 | -4 | 2 | x
O=C1c2ccccc2NC(c2cccc(O)c2)N1Cc1ccco1 (stereo unspecified) | -4 | -7 | 0 | 5 | -1 | 3 | x
C=CCn1c(SCC(=O)NCc2ccco2)nc2ccccc2c1=O | -6 | 0 | 0 | 0 | -1 | 3 | x
Cc1ccc(-c2cc(C(=O)N/N=C/c3ccc([N+](=O)[O-])o3)c3ccccc3n2)o1 | 32* | 23 | 6 | -7 | 35 | 8 | 8
O=c1[nH]c(C2CCN(S(=O)(=O)/C=C/c3ccccc3)CC2)nc2c1nnn2Cc1ccc(F)cc1 | 35* | -7 | 2 | 5 | -15 | 1 | 35
COc1ccccc1NC(=O)c1sc2ncn(CC(=O)Nc3ccccc3)c(=O)c2c1C | 30* | 10 | 5 | 1 | 15 | 2 | 5
Cc1cc(C)nc(NC(=NCCc2c[nH]c3ccccc23)NC(=O)Nc2cccc([N+](=O)[O-])c2)n1 | 49* | 6 | 3 | 3 | 1 | 3 | 8
CCCNc1nc(C)cc(-c2cc(C(=O)Nc3ccccc3)on2)n1 | -4 | 3 | 1 | 0 | -2 | -2 | x
CSc1ncc(F)c(N(CCO)CCO)n1 | 1 | 0 | -1 | 0 | 1 | 1 | x
Cc1noc(C)c1C(=O)OCC(=O)NCc1ccccc1 | -3 | 1 | 0 | 2 | -7 | -3 | x
CCOC(=O)Cc1csc(N/N=C/c2cccc([N+](=O)[O-])c2)n1 | 1 | 0 | 0 | -10 | 1 | 1 | x
O=C(c1ccc(-c2nnc(Nc3cccc(Cl)c3)c3ccccc23)cc1)N1C[C@H]2C[C@H](C1)c1cccc(=O)n1C2 | 28* | 74* | 20 | 7 | 3 | 2 | -3
C=CC(=O)Nc1ccc(N(C)c2ccnc(Nc3ccc(N4CCN(C)CC4)cc3)n2)cc1 | 13 | -28 | 21 | -17 | 0 | 6 | x
N=c1c(S(=O)(=O)c2ccc(Cl)cc2)cc2c(=O)n3ccccc3nc2n1CC1CCCO1 (stereo unspecified) | 9 | -2 | 0 | -26 | 27 | -2 | x
CCc1nnc(NS(=O)(=O)c2ccc(N/C=C\C(=O)c3ccc4ccccc4c3)cc2)s1 | 30* | 6 | 1 | 10 | -10 | 9 | 50*
Nc1ccc(C(=O)NCCCSc2ccccc2)cc1[N+](=O)[O-] | -5 | -3 | 3 | -31 | -6 | 4 | x
O=C(NC(=S)N1CCN(c2nc(-c3ccccc3)cs2)CC1)c1cncc(Br)c1 | 35* | -1 | 0 | 4 | -3 | 1 | 23
COc1cc2oc(=O)cc(CN3CCN(c4ccc(Cl)c(Cl)c4)CC3)c2cc1Cl | 39* | 5 | 1 | -5 | x | 2 | 13
O=C(c1ccc(Cl)cc1Cl)N1CCC(c2nc3c(nnn3Cc3ccco3)c(=O)[nH]2)CC1 | 8 | -1 | 2 | 4 | 3 | 2 | x
N#C/C(=C\Nc1ccc2cn[nH]c2c1)c1nc(-c2ccccc2)cs1 | 35* | 48 | 2 | 8 | -5 | 3 | 1
O=C(Nc1ccc(Cl)c(Cl)c1)Nc1nnc(CSc2ccccc2)s1 | 3 | 20 | -1 | 0 | 6 | 0 | x
Cc1ccc(C(C)NC(=O)c2cc3ccccc3oc2=O)cc1C (stereo unspecified) | -4 | 3 | 0 | -10 | 0 | 3 | x
C=CCn1c(SCC(=O)Nc2ccccc2C)nc(O)cc1=O | -1 | 2 | 1 | 4 | 4 | 0 | x
O=c1nc2s/c(=C\c3ccc(-c4ccccc4[N+](=O)[O-])o3)c(=O)n2nc1-c1ccccc1 | 36* | 37 | 39 | 16 | 45 | 28 | 5
CC1CC2=C(NC(=S)NC2c2ccccc2F)/C(=C/c2ccccc2F)C1 (stereo unspecified) | 32* | -4 | 0 | 4 | 3 | 1 | 23
SMILES | NadD block | DNMT1 block | LMPTP block | SUMO1-SIM PPI | Scp1 inh | STEP inh | NadD inh conf
C=CCn1c(SCC(=O)Nc2ccccc2C)nnc1-c1ccncc1 | 49* | 0 | 1 | 2 | 3 | 2 | 6
Cc1ccc(Cl)cc1N1CCN(S(=O)(=O)c2ccc3c(c2)CC(=O)N3C)CC1 | 29* | -10 | 1 | 0 | -5 | 3 | 10
Cc1ccc(C)c(N2CCN(S(=O)(=O)c3ccc4[nH]c(=O)c(=O)[nH]c4c3)CC2)c1 | 32* | 1 | 0 | -1 | 0 | 0 | 54*
COc1cc(/C=C2/C(=O)NN(c3cccc(Cl)c3)C2=O)cc(OC)c1O | -2 | -3 | 1 | -25 | 13 | 4 | x
Cc1cc2nc(-c3ccccc3)c(Cc3cccc(Cl)c3)n2c(C)c1Br | 38* | x | 2 | 8 | x | x | 26
CC(C)C[C@@H](CN1CCC[C@@H]1CN1C(=S)NC[C@@H]1Cc1ccc(O)cc1)N1C[C@H](Cc2ccc(O)cc2)N(CC2CCCCCC2)C1=S | 44* | -56 | 1 | 4 | x | 0 | 28
CSc1nnc(N(CCC#N)CCC#N)s1 | 1 | 0 | 1 | 2 | 8 | -1 | x
O=C(O)C1CC=CCC1C(=O)N1CCN(c2nc(-c3ccccc3Cl)c3cc(Br)ccc3n2)CC1 (stereo unspecified) | 36* | 20 | 3 | -6 | 3 | 0 | 28
CC1Cc2ccccc2N1CC(=O)NC(=O)NCc1ccco1 (stereo unspecified) | 32* | -17 | 1 | 2 | -2 | 2 | 31
O=C(O)c1cccc(NC(=S)NC(NC(=O)c2ccccc2[N+](=O)[O-])C(Cl)(Cl)Cl)c1 (stereo unspecified) | -4 | 4 | -2 | -7 | -1 | -1 | x
COc1cccc(-c2c(C(=O)N/N=C(\C)c3ccc(Cl)s3)nnn2-c2nonc2N)c1 | 32* | -2 | 1 | 1 | -5 | -2 | 15
Cc1ccc(-n2c(SCC(=O)N/N=C/c3c(C)nn(-c4ccccc4)c3C)nc3ccccc3c2=O)cc1 | 22 | 6 | 3 | -6 | -8 | 4 | x
O=C(COc1ccc(Cl)cc1)Nc1cccc(S(=O)(=O)NC2=NCCCCC2)c1 | 4 | 3 | 1 | 2 | -9 | 2 | x
Cc1ccc(C(=O)Nc2ccncc2)c(Cl)c1 | -6 | 0 | -2 | -4 | 5 | -1 | x
